# Laboratory results reported in ChEMBL document CHEMBL2177074, “Variation of the net charge, lipophilicity, and side chain flexibility in Dmt(1)-DALDA: Effect on Opioid Activity and Biodistribution” (J Med Chem, 2012).
# Activity calls are given as the source filed them. Non-standard residues stand in square brackets, D forms with d. Residues, ends and D or L forms follow the SMILES beside them. Dmt = Cc1cc(O)cc(C)c1C[C@H](N)C(=O)O; dCit = NC(=O)NCCC[C@@H](N)C(=O)O; NMeNle = CCCC[C@H](NC)C(=O)O; Nle = CCCC[C@H](N)C(=O)O
# What was measured:
# Brain [1] = assay: Blood brain barrier transport in ICR-CD1 mouse brain assessed as unidirectional initial influx rate at 30000 cpm/uL, iv; format: ADME, organism-based; settings: in vivo
# Mu-type opioid receptor [2] = target: Mu-type opioid receptor (Rattus norvegicus, UniProt P33535); assay: Displacement of [3H]DAMGO from mu opioid receptor in rat brain membranes after 2 hrs; format: cell membranes
# Chain of Mu-type opioid receptor (Rattus norvegicus, UniProt P33535) (P33535 whole entry): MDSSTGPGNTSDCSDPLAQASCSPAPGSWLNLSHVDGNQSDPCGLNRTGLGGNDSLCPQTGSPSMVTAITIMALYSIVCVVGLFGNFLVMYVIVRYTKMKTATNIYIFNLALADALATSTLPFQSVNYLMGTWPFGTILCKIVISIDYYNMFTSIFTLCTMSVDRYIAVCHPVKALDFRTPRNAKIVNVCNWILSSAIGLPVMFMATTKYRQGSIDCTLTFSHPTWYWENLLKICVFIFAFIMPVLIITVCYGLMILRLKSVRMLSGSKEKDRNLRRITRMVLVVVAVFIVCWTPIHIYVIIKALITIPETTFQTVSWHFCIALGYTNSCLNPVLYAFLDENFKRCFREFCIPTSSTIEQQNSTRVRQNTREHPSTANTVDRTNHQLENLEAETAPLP
# [3] = target: Delta-type opioid receptor (Mus musculus, UniProt P32300); assay: (§1) Agonist activity at delta opioid receptor in mouse vas deferens; format: functional, tissue-based
# Chain of Delta-type opioid receptor (Mus musculus, UniProt P32300) (P32300 whole entry): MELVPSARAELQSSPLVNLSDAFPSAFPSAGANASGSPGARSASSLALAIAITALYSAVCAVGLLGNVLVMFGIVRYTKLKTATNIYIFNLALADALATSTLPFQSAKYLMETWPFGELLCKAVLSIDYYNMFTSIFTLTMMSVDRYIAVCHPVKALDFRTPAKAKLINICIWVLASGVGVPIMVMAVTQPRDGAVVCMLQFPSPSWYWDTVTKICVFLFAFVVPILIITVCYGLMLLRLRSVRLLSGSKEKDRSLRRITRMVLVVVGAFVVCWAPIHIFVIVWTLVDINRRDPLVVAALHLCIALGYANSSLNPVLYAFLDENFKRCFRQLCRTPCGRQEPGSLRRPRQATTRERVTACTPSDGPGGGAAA
# Outline: (§2)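 Isolated tissue bioassays: mouse vas deferens and guinea pig ileum preparations. A [Leu5]enkephalin dose-response curve was run as standard on each preparation, and test IC50 values were normalized against it.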
# Mus musculus [4] = assay: Antinociceptive activity in sc dosed CD1 mouse assessed as thermal-stimulus induced tail flick latency after 6 to 7 hrs; format: functional, organism-based
# Outline: (§3)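 Male CD-1 mice (25–35 g) dosed s.c. at 10 µl/g. Radiant-heat tail-flick latency measured with a 10 s cut-off and expressed as %MPE. At least three doses, 5–6 mice per dose.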
# Serum = assay: Biodistribution in ICR-CD1 mouse serum at 30000 cpm/uL, iv after 15 mins; format: ADME, organism-based; settings: in vivo, 0.25 h
# Outline: (§4)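 After intravenous 125I-peptide, kidneys, liver and other organs collected immediately after brain dissection, weighed and gamma-counted. Serum obtained by centrifugation at 10 000 × g for 15 min. Results expressed as % of injected dose per g tissue, normalized to body weight.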
# Brain [5] = assay: Blood brain barrier transport in ICR-CD1 mouse brain assessed as brain efflux rate coefficient at 30000 cpm/uL, iv; format: ADME, organism-based; settings: in vivo
# Mus musculus [6] = assay: Antinociceptive activity in sc dosed CD1 mouse assessed as thermal-stimulus induced tail flick latency after 2 hrs; format: functional; outline: as §3
# [7] = Metabolic stability in mouse brain assessed as compound recovery after 2 hrs; format: ADME, tissue-based; settings: read-out: Stability
# Outline: (§5)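 100 µg unlabelled peptide in Krebs-Henseleit buffer pH 7.4 incubated at 37 °C with shaking, in 250 µl mouse plasma or brain homogenate (150 µg protein). Aliquots quenched with TFA, heated 5 min at 95 °C, then centrifuged. Supernatants analysed by UPLC or HPLC (210 nm); recovery measured after 2 h.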
# Mu-type opioid receptor [8] = target: Mu-type opioid receptor (Cavia porcellus, UniProt P97266); assay: (§6) Agonist activity at mu opioid receptor in guinea pig ileum; format: functional, tissue-based; outline: as §2
# Chain of Mu-type opioid receptor (Cavia porcellus, UniProt P97266) (P97266 whole entry): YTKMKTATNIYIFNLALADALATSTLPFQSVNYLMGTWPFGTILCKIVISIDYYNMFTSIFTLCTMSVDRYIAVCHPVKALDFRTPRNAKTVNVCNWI
# Mus musculus [9] = assay: Antinociceptive activity in CD1 mouse assessed as thermal-stimulus induced tail flick latency at 1 umol/kg, ip after 45 to 60 mins; format: functional, organism-based
# [10] = target: Kappa-type opioid receptor (Cavia porcellus, UniProt P41144); assay: Displacement of [3H]U69,593 from kappa opioid receptor in guinea pig ileum membranes after 2 hrs; format: cell membranes, Membrane
# Chain of Kappa-type opioid receptor (P41144 whole entry): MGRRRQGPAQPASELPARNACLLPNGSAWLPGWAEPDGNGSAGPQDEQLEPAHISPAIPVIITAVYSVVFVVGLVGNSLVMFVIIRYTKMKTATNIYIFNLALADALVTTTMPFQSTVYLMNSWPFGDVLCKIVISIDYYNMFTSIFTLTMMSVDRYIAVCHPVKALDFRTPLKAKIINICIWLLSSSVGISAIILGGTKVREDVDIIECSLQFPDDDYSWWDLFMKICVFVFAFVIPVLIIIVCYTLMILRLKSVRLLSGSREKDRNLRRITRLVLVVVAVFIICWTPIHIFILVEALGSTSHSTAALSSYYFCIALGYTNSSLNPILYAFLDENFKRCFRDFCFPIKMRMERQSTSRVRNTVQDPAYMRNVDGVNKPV
# [11] = Metabolic stability in mouse plasma assessed as compound recovery after 2 hrs; format: ADME, cell-free; settings: read-out: Stability; outline: as §5
# [12] = target: Delta-type opioid receptor (Rattus norvegicus, UniProt P33533); assay: Displacement of [3H]DSLET from delta opioid receptor in rat brain membranes after 2 hrs; format: cell membranes
# Chain of Delta-type opioid receptor (Rattus norvegicus, UniProt P33533) (P33533 whole entry): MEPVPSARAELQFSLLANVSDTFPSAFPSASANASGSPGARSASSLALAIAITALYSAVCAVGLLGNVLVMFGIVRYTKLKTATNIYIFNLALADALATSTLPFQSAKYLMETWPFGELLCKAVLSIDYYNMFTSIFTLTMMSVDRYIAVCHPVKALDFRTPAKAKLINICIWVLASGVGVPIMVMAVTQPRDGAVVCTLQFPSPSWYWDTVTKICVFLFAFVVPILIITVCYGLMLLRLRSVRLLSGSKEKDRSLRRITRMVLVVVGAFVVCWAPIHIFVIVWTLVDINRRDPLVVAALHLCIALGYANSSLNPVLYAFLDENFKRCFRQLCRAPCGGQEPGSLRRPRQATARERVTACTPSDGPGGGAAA
# Mus musculus [13] = assay: Antinociceptive activity in CD1 mouse assessed as thermal-stimulus induced tail flick latency at 1 umol/kg, ip up to 120 mins; format: functional, organism-based
# Liver = assay: Biodistribution in ICR-CD1 mouse liver at 30000 cpm/uL, iv; format: ADME, organism-based; settings: in vivo; outline: as §4
# Mus musculus [14] = assay: Antinociceptive activity in sc dosed CD1 mouse assessed as thermal-stimulus induced tail flick latency after 30 mins; settings: 0.5 h
# Mus musculus [15] = assay: Antinociceptive activity in CD1 mouse assessed as AUC of thermal-stimulus induced tail flick latency assessed per min at 1 umol/kg, ip up to 120 mins; format: functional
# Mus musculus [16] = assay: Antinociceptive activity in CD1 mouse assessed as thermal-stimulus induced tail flick latency at 1 umol/kg, ip after 45 mins; format: functional, organism-based
# Kidney = assay: Biodistribution in ICR-CD1 mouse kidney at 30000 cpm/uL, iv; format: ADME, organism-based; settings: in vivo; outline: as §4
# Mus musculus [17] = assay: Antinociceptive activity in sc dosed CD1 mouse assessed as thermal-stimulus induced tail flick latency after 1 hr; format: functional; outline: as §3
# Mus musculus [18] = assay: Antinociceptive activity in sc dosed CD1 mouse assessed as thermal-stimulus induced tail flick latency after 1 hr relative to morphine; format: functional; outline: as §3
# Mus musculus [19] = assay: Antinociceptive activity in CD1 mouse assessed as thermal-stimulus induced tail flick latency at 1 umol/kg, ip after 60 mins; format: functional, organism-based
# Mus musculus [20] = assay: Antinociceptive activity in sc dosed CD1 mouse assessed as thermal-stimulus induced tail flick latency after 2 to 3 hrs; format: functional, organism-based; outline: as §3
# [21] = Half life in sheep blood; format: ADME, cell-free, Ovis aries, Plasma
# Mus musculus [22] = assay: Antinociceptive activity in sc dosed CD1 mouse assessed as thermal-stimulus induced tail flick latency; format: functional; outline: as §3
# [23] = target: Mu-type opioid receptor (Cavia porcellus) (UniProt P97266); assay: as §6; format: functional, tissue-based; outline: as §2
# Chain of Mu-type opioid receptor (Cavia porcellus) (P97266 whole entry): as the sequence (P97266 whole entry) above
# [24] = target: Delta-type opioid receptor (Mus musculus) (UniProt P32300); assay: as §1; format: functional, tissue-based; outline: as §2
# Chain of Delta-type opioid receptor (Mus musculus) (P32300 whole entry): as the sequence (P32300 whole entry) above
Compound,Kin (Brain [1]),Ki (Mu-type opioid receptor [2]),IC50 [3],Drug uptake (Serum),Activity (Brain [5]),remaining at 2 h [7],IC50 (Mu-type opioid receptor [8]),Ki [10],remaining at 2 h [11],Ki [12],Activity (Mus musculus [13]),Activity (Mus musculus [15]),also measured
Cc1cc(O)cc(C)c1C[C@H](N)C(=O)N[C@H](CCCNC(=N)N)C(=O)N[C@@H](Cc1ccccc1)C(=O)N(C)[C@@H](CCCCN)C(N)=O,18.11 µL/g/min,0.26 nM,7 nM,Active,0.028 min⁻¹,94%,8.3 nM,56.1 nM,112%,309 nM,Active,–,Activity (Mus musculus [4]): Dose-dependent effect; ED50 (Mus musculus [6]): 0.13 µmol/kg; Activity (Mus musculus [9]): Active
CCCC[C@@H](C(N)=O)N(C)C(=O)[C@H](Cc1ccccc1)NC(=O)[C@@H](CCCN=C(N)N)NC(=O)[C@@H](N)Cc1c(C)cc(O)cc1C,–,0.26 nM,1.5 nM,–,–,–,4.35 nM,14.4 nM,–,16 nM,–,–,–
CCCC[C@H](NC(=O)[C@H](Cc1ccccc1)NC(=O)[C@@H](CCCN=C(N)N)NC(=O)[C@@H](N)Cc1c(C)cc(O)cc1C)C(N)=O (H-[Dmt][dR]F[Nle]-NH2),8.48 µL/g/min,0.23 nM,6.2 nM,Active,-0.039 min⁻¹,104%,2.2 nM,16.2 nM,90.2%,15.2 nM,–,–,Drug uptake (Liver): Active
CN1CC[C@]23c4c5ccc(O)c4O[C@H]2[C@@H](O)C=C[C@H]3[C@H]1C5 [MORPHINE],–,–,–,–,–,–,–,–,–,–,–,66 %.min,ED50 (Mus musculus [14]): 6.6 µmol/kg
C[C@@H](NC(=O)[C@@H](N)Cc1ccc(O)cc1)C(=O)N[C@@H](Cc1ccccc1)C(=O)NCC(=O)N[C@@H](Cc1ccc(O)cc1)C(=O)N1CCC[C@H]1C(=O)N[C@@H](CO)C(N)=O [DERMORPHIN],–,–,–,–,–,–,–,–,–,–,–,46 %.min,–
CCCC[C@H](NC(=O)[C@H](Cc1ccccc1)NC(=O)[C@@H](CCCNC(N)=O)NC(=O)[C@@H](N)Cc1c(C)cc(O)cc1C)C(N)=O (H-[Dmt][dCit]F[Nle]-NH2),–,0.79 nM,4.7 nM,–,–,–,0.89 nM,98.5 nM,–,3.98 nM,–,–,–
Cc1cc(O)cc(C)c1C[C@H](N)C(=O)N[C@H](CCCNC(N)=O)C(=O)N[C@@H](Cc1ccccc1)C(=O)N[C@@H](CCCCN)C(N)=O,14.91 µL/g/min,0.57 nM,1.4 nM,Active,0.027 min⁻¹,96.2%,0.31 nM,20.9 nM,98.3%,50 nM,Active,521 %.min,Activity (Mus musculus [16]): Active; Drug uptake (Liver): Active; Drug uptake (Kidney): Active; ED50 (Mus musculus [17]): 0.23 µmol/kg; Ratio (Mus musculus [18]): 29; Activity (Mus musculus [19]): Active; Activity (Mus musculus [20]): Active
Cc1cc(O)cc(C)c1C[C@H](N)C(=O)N[C@H](CCCNC(N)=O)C(=O)N[C@@H](Cc1ccccc1)C(=O)N(C)[C@@H](CCCCN)C(N)=O,11.35 µL/g/min,0.94 nM,4.4 nM,Active,0.01 min⁻¹,95%,1.01 nM,11.5 nM,104%,39.2 nM,Active,1412 %.min,ED50 (Mus musculus [17]): 0.16 µmol/kg; Activity (Mus musculus [9]): Active; Ratio (Mus musculus [18]): 41; Activity (Mus musculus [20]): Active
Cc1cc(O)cc(C)c1C[C@H](N)C(=O)N[C@H](CCCNC(=N)N)C(=O)N[C@H]1Cc2ccccc2CN(CC(N)=O)C1=O,–,–,–,–,–,–,–,–,–,–,Active,253 %.min,Activity (Mus musculus [4]): Dose-dependent effect; ED50 (Mus musculus [17]): 0.47 µmol/kg; Ratio (Mus musculus [18]): 14
CCCC[C@@H](C(N)=O)N1Cc2ccccc2C[C@H](NC(=O)[C@@H](CCCN=C(N)N)NC(=O)[C@@H](N)Cc2c(C)cc(O)cc2C)C1=O,–,0.43 nM,3.1 nM,–,–,–,1.45 nM,1.12 nM,–,7.46 nM,–,–,–
Cc1cc(O)cc(C)c1C[C@H](N)C(=O)N[C@H](CCCNC(=N)N)C(=O)N[C@@H](Cc1ccccc1)C(=O)N[C@@H](CCCCN)C(N)=O,9.44 µL/g/min,–,–,Active,0.058 min⁻¹,103%,–,–,94.7%,–,Active,750 %.min,Drug uptake (Kidney): Active; Activity (Mus musculus [4]): Dose-dependent effect; ED50 (Mus musculus [6]): 0.15 µmol/kg; Activity (Mus musculus [19]): Active; half-life [21]: 1.8 h
Cc1cc(O)cc(C)c1C[C@H](N)C(=O)N[C@H](CCCN=C(N)N)C(=O)N[C@H]1Cc2ccccc2CN(CC(N)=O)C1=O,14.89 µL/g/min,–,–,Active,0.096 min⁻¹,99.6%,–,–,107%,–,–,–,Drug uptake (Kidney): Active
CCCC[C@@H](C(N)=O)N(C)C(=O)[C@H](Cc1ccccc1)NC(=O)[C@@H](CCCNC(N)=O)NC(=O)[C@@H](N)Cc1c(C)cc(O)cc1C (H-[Dmt][dCit]F[NMeNle]-NH2),–,2.92 nM,1.5 nM,–,–,–,0.65 nM,> 10 nM,–,5.03 nM,–,–,–
CCCC[C@H](NC(=O)[C@H](Cc1ccccc1)NC(=O)[C@@H](CCCNC(=N)N)NC(=O)[C@@H](N)Cc1c(C)cc(O)cc1C)C(N)=O (H-[Dmt][dR]F[Nle]-NH2),–,–,–,–,–,–,–,–,–,–,Active,65 %.min,ED50 (Mus musculus [22]): > 6 µmol/kg; Activity (Mus musculus [19]): Active
CCCC[C@@H](C(N)=O)N1Cc2ccccc2C[C@H](NC(=O)[C@@H](CCCNC(N)=O)NC(=O)[C@@H](N)Cc2c(C)cc(O)cc2C)C1=O,–,0.93 nM,1.16 nM,–,–,–,–,11.1 nM,–,3.18 nM,–,–,IC35 [23]: 0.78 nM
Cc1cc(O)cc(C)c1C[C@H](N)C(=O)N[C@H](CCCNC(=N)N)C(=O)N[C@H]1Cc2ccccc2CN([C@@H](CCCCN)C(N)=O)C1=O,–,0.61 nM,–,–,–,–,76 nM,–,–,38.6 nM,–,–,IC25 [24]: 64 nM
Cc1cc(O)cc(C)c1C[C@H](N)C(=O)N[C@H](CCCNC(N)=O)C(=O)N[C@H]1Cc2ccccc2CN([C@@H](CCCCN)C(N)=O)C1=O,–,2.62 nM,1000 nM,–,–,–,49 nM,–,–,56.9 nM,–,–,–
